According to ChEMBL document CHEMBL2169786, “5-Arylidenethioxothiazolidinones as inhibitors of tyrosyl-DNA phosphodiesterase I” (J Med Chem, 2012):
Activity calls are given as the source filed them. The rule behind the calls is not given here.

Key:
[1] = target: T1, Tyrosyl-DNA phosphodiesterase 1 (Homo sapiens, UniProt Q9NUW8); assay: Inhibition of human recombinant Tdp1 assessed as conversion of 14-mer 5'-32P-labeled 3'-phosphotyrosyl DNA substrate N14Y to 14-mer 5'-32P-labeled 3'-phosphate DNA product N14P after 15 mins by PAGE analysis
[2] = target: T1, Tyrosyl-DNA phosphodiesterase 1; assay: Inhibition of human recombinant Tdp1 expressed in Tdp1 knockout chicken DT40 cells using 5'-32P-labeled 5'-GATCTAAAAGACTT-pY-3' as substrate after 15 mins by PAGE analysis
[3] = target: T1, Tyrosyl-DNA phosphodiesterase 1; assay: Inhibition of human recombinant Tdp1 assessed as conversion of 14-mer 5'-32P-labeled 3'-phosphotyrosyl DNA substrate N14Y to 14-mer 5'-32P-labeled 3'-phosphate DNA product N14P after 15 mins by PAGE analysis in presence of bovine serum albumin
[4] = target: T2, Tyrosyl-DNA phosphodiesterase 2 (Homo sapiens, UniProt O95551); assay: Inhibition of recombinant Tdp2
T2 sequence (O95551 whole entry): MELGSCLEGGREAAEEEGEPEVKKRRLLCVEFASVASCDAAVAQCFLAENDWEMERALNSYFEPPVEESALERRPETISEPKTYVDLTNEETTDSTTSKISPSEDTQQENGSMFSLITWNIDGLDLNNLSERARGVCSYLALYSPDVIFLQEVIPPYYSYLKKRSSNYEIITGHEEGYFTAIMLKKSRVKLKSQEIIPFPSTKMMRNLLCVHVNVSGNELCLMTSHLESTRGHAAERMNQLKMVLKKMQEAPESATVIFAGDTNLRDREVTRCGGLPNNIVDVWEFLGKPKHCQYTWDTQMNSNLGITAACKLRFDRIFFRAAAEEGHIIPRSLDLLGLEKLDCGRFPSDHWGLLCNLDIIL

[5] = test system: N14Y tyrosyl-oligonucleotide (DNA, no organism); assay: Binding affinity to biotin- GATCTAAAAGACTT-Tyr immobilized CM5 sensor chip by surface plasmon resonance analysis
Homo sapiens = species on record: Homo sapiens; assay: Selectivity ratio of IC50 for recombinant Tdp2 to IC50 for human recombinant Tdp1
[6] = target: T1, Tyrosyl-DNA phosphodiesterase 1; assay: Ratio of IC50 for human recombinant Tdp1 in presence of bovine serum albumin to IC50 for human recombinant Tdp1 in absence of bovine serum albumin
[7] = target: T1, Tyrosyl-DNA phosphodiesterase 1; assay: Binding affinity to human recombinant Tdp1 in amine coupled to CM5 sensor chip by surface plasmon resonance analysis
In short: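 SPR: Tdp1 amine-coupled to CM5 chip (~6000 RU), active site protected during coupling by prebinding 2 μM 3′-phosphate 14-mer oligo to 1 μM Tdp1 in 10 mM sodium acetate pH 4.5, 20 min. Compound series 0.39–50 μM in Tris/KCl/EDTA/DTT/BSA running buffer with 5% DMSO, pH 7.5, injected at 30 μL/min, 25 °C. Buffer-cycle referencing; DMSO calibration.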

T1 sequence (Q9NUW8 whole entry): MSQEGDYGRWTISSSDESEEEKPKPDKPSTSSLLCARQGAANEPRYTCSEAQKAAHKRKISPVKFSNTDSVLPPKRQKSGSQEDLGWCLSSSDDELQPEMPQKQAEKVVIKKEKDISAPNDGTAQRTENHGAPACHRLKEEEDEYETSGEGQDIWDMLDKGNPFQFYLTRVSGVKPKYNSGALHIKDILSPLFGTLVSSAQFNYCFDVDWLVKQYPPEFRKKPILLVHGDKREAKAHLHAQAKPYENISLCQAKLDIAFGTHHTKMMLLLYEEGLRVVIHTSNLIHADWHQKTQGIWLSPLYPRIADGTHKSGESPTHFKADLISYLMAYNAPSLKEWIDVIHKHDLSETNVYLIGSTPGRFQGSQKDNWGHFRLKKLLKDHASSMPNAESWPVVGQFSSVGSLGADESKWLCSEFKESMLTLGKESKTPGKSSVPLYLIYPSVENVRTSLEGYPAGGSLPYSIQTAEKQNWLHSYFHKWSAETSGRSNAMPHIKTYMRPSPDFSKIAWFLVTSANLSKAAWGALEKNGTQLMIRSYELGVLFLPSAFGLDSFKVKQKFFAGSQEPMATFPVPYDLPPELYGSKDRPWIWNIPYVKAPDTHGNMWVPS

Compound	IC50 [1] [µM]	also measured
COc1cc(/C=C2\SC(=O)NC2=S)cc(OC)c1O	48	–
O=C1NC(=S)/C(=C/c2cccc(O)c2)S1	26	–
O=C1NC(=S)N(Cc2ccccc2)/C1=C\c1ccc(O)c(O)c1	13	–
O=C1NC(=S)/C(=C/c2ccccc2C(=O)O)S1 [listing 1 of 2 here]	8.5	IC50 [2]: 280 µM
O=C1NC(=S)/C(=C/c2cccnc2)S1	44	–
N#C/C(=C\c1ccc2ccccc2c1)C(N)=S	> 333	–
O=C1NC(=S)/C(=C/c2ccc(-c3nnn[nH]3)cc2)S1	32	–
O=C1NC(=S)/C(=C/c2csc3ccccc23)S1	34	–
N#C/C(=C\c1ccc(O)c(O)c1)C(=O)NCc1ccccc1	> 333	–
O=C1NC(=S)/C(=C/c2ccc(O)cc2O)S1	4.1	IC50 [2]: 76 µM
CC(=O)Nc1ccc(/C=C(\C#N)C(N)=S)cc1	> 333	–
O=C1NC(=O)/C(=C/c2ccc(F)cc2)S1	> 333	–
O=C(O)c1ccc(/C=C2\NC(=S)N(c3ccccc3)C2=O)cc1	> 333	–
O=C1NC(=S)/C(=C/c2cccc(C(=O)O)c2)S1	15	–
O=C1NC(=S)/C(=C/c2ccc(C(=O)O)cc2)S1 [listing 1 of 2 here]	7.8	IC50 [2]: 6.9 µM
CCOP(=O)(OCC)c1ccc(/C=C2\SC(=O)NC2=S)cc1	29	–
O=C1NC(=S)/C(=C/c2ccc([N+](=O)[O-])cc2)S1	19	–
N#C/C(=C\c1ccc([N+](=O)[O-])cc1)C(N)=S	> 333	–
O=C1NC(=S)/C(=C/c2ccc(-c3ccccc3)s2)S1	46	–
O=C1NC(=O)/C(=C/c2ccc3[nH]ccc3c2)S1	> 111	–
O=C1NC(=S)/C(=C/c2ccc(Br)cc2)S1	30	–
O=C1NC(=S)/C(=C/c2ccccc2O)S1	34	–
N#C/C(=C\c1ccc(F)cc1)C(N)=S	> 333	–
O=C1NC(=S)/C(=C/c2ccc(O)cc2)S1	39	–
N#C/C(=C\c1ccc(O)c(O)c1)C(N)=O	> 333	–
O=C1NC(=S)/C(=C/c2ccccc2S(=O)(=O)O)S1	20	–

Compound	IC50 [1] [µM]	also measured
N#C/C(=C\c1ccc2[nH]ccc2c1)C(N)=S	> 333	–
O=C1NC(=S)/C(=C/c2cc(O)ccc2O)S1	7.1	IC50 [2]: 76 µM
N#C/C(=C\c1ccc(O)c(O)c1)C(=S)NCc1ccccc1	18	–
N#C/C(=C\c1ccc(O)c(O)c1)C(=O)O	> 333	–
O=C1NC(=S)/C(=C/c2ccc(O)c(O)c2O)S1	0.87	IC50 [2]: 35 µM; IC50 [3]: 2.8 µM; IC50 [4]: 17 µM; Activity [5]: inactive; Ratio IC50 (Homo sapiens): 20; Ratio IC50 [6]: 3; Activity [7]: Dose-dependent effect
O=C1NC(=S)/C(=C/c2ccncc2)S1	75	–
N#C/C(=C\c1ccc(Br)cc1)C(N)=S	> 333	–
O=C1NC(=S)/C(=C/c2cccc(O)c2O)S1	5.8	IC50 [2]: 220 µM
O=C1NC(=S)/C(=C/c2ccc(P(=O)(O)O)cc2)S1	2.2	IC50 [2]: 69 µM
N#Cc1ccc(/C=C2\SC(=O)NC2=S)cc1	28	–
N#C/C(=C\c1ccc(C(=O)O)cc1)C(N)=S	12	–
O=C1NC(=S)/C(=C/c2ccccc2C(=O)O)S1 [listing 2 of 2 here]	15	IC50 [2]: 138 µM
O=C1NC(=S)/C(=C/c2ccccc2-c2nnn[nH]2)S1	111	–
O=C1NC(=S)N(Cc2ccccc2)/C1=C\c1ccc(C(=O)O)cc1	> 333	–
COC(=O)c1ccc(/C=C2\SC(=O)NC2=S)cc1	6.7	IC50 [2]: 38 µM
O=C1NC(=S)/C(=C/c2ccc(O)c(O)c2)S1	2.6	IC50 [2]: 41 µM
O=C1NC(=S)/C(=C/c2ccc(F)cc2)S1	27	–
O=C1/C(=C/c2ccc(F)cc2)NC(=S)N1c1ccccc1	> 333	–
O=C1NC(=O)/C(=C/c2ccc(C(=O)O)cc2)S1	> 111	–
Cn1cc(/C=C2\SC(=O)NC2=S)c2ccccc21	40	–
O=C1/C(=C/c2ccc(O)c(O)c2)NC(=S)N1c1ccccc1	74	–
O=C1NC(=S)/C(=C/c2ccc(C(=O)O)cc2)S1 [listing 2 of 2 here]	16	IC50 [2]: 11 µM
COC(=O)c1cccc(/C=C2\SC(=O)NC2=S)c1	51	–
COc1cc(/C=C2\SC(=O)NC2=S)ccc1O	11	–
N#CC(C#N)=Cc1cc(O)c(O)c(O)c1 [TYRPHOSTIN 25]	> 333	–
O=C1NC(=S)/C(=C/c2ccc3[nH]ccc3c2)S1	12	–
